dFosB act: activators of delta FosB homodimer, primary screen, biochemical, fluorescence polarization, TAMRA-CDK5 oligo, single point; AID 493131, 2011; purified delta FosB; percent of positive-control signal above neutral wells; actives 0.99% (n = 340,000); activation, % at 25 µM; Protein FosB (Mus musculus), P13346;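 active = mean activation above about 17%, with every replicate also reaching it, limit read from the data, passing the limit was not always enough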
PKA-R1A act: activators of PKA-R1A holoenzyme, primary screen, biochemical, fluorescence polarization, Cy5-IP20, bovine R1A, mouse PKAc; cAMP-dependent protein kinase type I-alpha regulatory subunit (Bos taurus) + …; PKA-R1A dissociation; scaled: DMSO 0%, 113 µM cGMP 100%; activation, % at 11.4 µM; actives 0.083% (n = 340,000); AID 504707, 2011;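 active = percent activation above the mean of all tested compounds plus 3 SD, cut at about 19% in these data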;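 note: higher means more PKAc released from R1A so a rise in polarization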
NTR1 ag: agonists of human NTR1, primary screen, imaging, U2OS cells, beta-arrestin-GFP, high content; NTR1-U2OS beta-arrestin-GFP spot imaging, agonist mode; activation, % at 20 µM; actives 0.17% (n = 330,000); AID 493036, 2011;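 active = activation at or above 40% of the spot to cytoplasm intensity ratio, with at least 20 cells analyzed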;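 note: 0% = DMSO without peptide and 100% = 100 nM NTR1 peptide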
CAL PDZ FP-1: untagged CAL PDZ binding inhibitors, primary screen, biochemical, fluorescence polarization, HTS; purified CAL PDZ, TMR-peptide fluorescence polarization, 1 h; AID 602252, 2012; Golgi-associated PDZ and coiled-coil motif-containing protein (Homo sapiens), Q9HD26; inhibition, % at 24.9 µM; actives 0.92% (n = 300,000);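 active = mean inhibition of at least 30% with at least half of replicates also reaching 30%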;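 note: 0% = DMSO neutral control and 100% = excess unlabeled competitor peptide PRC23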
PKA-R2B act: activators of PKA-R2B holoenzyme, primary screen, biochemical, fluorescence polarization, Cy5-IP20, human. cAMP-dependent protein kinase catalytic subunit beta (Homo sapiens) + cAMP-dependent …. PKA-R2B holoenzyme dissociation; R2B truncated from residue 108, S112A mutant; 0% DMSO only, 100% 113 µM cGMP. activation, % at 11.4 µM. actives 0.079% (n = 340,000). AID 504700, 2011;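 active = activation above a cutoff set at the mean over all compounds plus 3 SD, cut at about 18% in these data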;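 note: higher means more holoenzyme dissociation and a rise in polarization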
Target sequence (P31323 whole entry, looked up, other chains not shown, the tested form may be a part): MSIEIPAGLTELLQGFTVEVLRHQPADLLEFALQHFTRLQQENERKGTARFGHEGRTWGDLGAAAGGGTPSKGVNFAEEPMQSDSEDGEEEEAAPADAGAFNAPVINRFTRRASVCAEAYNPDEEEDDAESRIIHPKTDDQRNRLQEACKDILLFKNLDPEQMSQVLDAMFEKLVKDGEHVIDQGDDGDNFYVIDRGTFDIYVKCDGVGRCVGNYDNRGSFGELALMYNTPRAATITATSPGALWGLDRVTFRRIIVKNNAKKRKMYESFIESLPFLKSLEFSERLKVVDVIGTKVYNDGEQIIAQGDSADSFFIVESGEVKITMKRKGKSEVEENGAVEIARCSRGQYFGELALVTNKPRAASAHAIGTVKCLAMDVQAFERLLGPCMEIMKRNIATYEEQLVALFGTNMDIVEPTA
CAL PDZ FP-2: CAL PDZ peptide-binding inhibitors, primary screen, biochemical, fluorescence polarization, Cer-tagged CAL PDZ, HTS. inhibition, % at 20 µM. purified CAL PDZ, TMR-peptide fluorescence polarization, 1 h. AID 504414, 2011. Golgi-associated PDZ and coiled-coil motif-containing protein (Homo sapiens), Q9HD26. actives 0.02% (n = 330,000);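 active = highest replicate inhibition of at least 40%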;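 note: plate controls were DMSO neutral control wells for no effect and unlabeled competitor peptide control wells for full effect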
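Control set: unlabelled peptide and DMSO controls / Material: purified CerCALP PDZ construct / Timing: 1 h incubation at room temperature before polarization reading / Doses: 20 µM, one dose / Detection: fluorescence polarization (mP)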
R1A FP artifact: FP signal interference without PKA proteins, confirmation, artefact control for PKA-R1A activator project, biochemical, fluorescence polarization, triplicate; shares compounds with PKA-R1A act; Cy5-IP20 peptide alone, fluorescence polarization artifact counterscreen; activation, % at 11.4 µM; actives 7% (n = 280); AID 504799, 2011;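 active = mean activation over triplicate runs exceeds the adjusted cutoff derived for the parent primary screen, cut at about 19% in these data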;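 note: no PKA protein present so any polarization rise reflects compound interference; 0% = tracer peptide mix alone and 100% = mix with added PKA catalytic subunit; higher means stronger polarization artifact and likely false positive in parent screen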
PKA-R1A act conf: activators of PKA-R1A holoenzyme, confirmation, biochemical, fluorescence polarization, Cy5-IP20, triplicate; shares compounds with PKA-R1A act; PKA-R1A holoenzyme dissociation; activation, % at 11.4 µM; actives 9% (n = 280); AID 504800, 2011;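 active = mean activation over replicate wells exceeds the adjusted hit threshold taken from the earlier primary screen, cut at about 20% in these data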;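 note: 0% = holoenzyme mix with DMSO only and 100% = cGMP-activated control wells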
* = called active by the depositor; x = no result given. In the library only some 2% were active in any assay of this set; here they are far more common.

SMILES	dFosB act	PKA-R1A act	NTR1 ag	CAL PDZ FP-1	PKA-R2B act	CAL PDZ FP-2	R1A FP artifact	PKA-R1A act conf
CC(=O)O[C@H]1CC[C@@]2(C)C(=CC[C@@H]3[C@@H]2CC[C@]2(C)C(=O)CC[C@@H]32)C1	-1	-1	7	1	0	-1	x	x
CC1([N+](=O)[O-])COP(=O)(Nc2ccccc2F)OC1 (stereo not drawn)	-7	-6	x	-4	1	-2	x	x
COc1ccc2c(C)c(CC(=O)N3C[C@H]4C[C@@H](C3)c3cccc(=O)n3C4)c(=O)oc2c1C	-3	-11	21	-4	6	-1	x	x
C=C1[C@H]2CC[C@H]3[C@]4(C)C[C@H](O[C@@H]5OC(CO)[C@@H](OSOOO)[C@H](OS(=O)(=O)O)[C@H]5OC(=O)CC(C)C)C[C@@H](C(=O)O)[C@H]4CC[C@]3(C2)[C@H]1O (stereo partly drawn)	-6	19*	-2	-2	4	-1	2	0
CN(C(=O)Cc1ccc(Cl)c(Cl)c1)C(CN1CCCC1)c1cccc(OCC(=O)O)c1 (stereo not drawn)	5	19*	0	-4	-6	0	4	-1
COc1ccc(NP2(=O)OCC(C)(N)CO2)cc1 (stereo not drawn)	2	20*	x	-1	6	0	-1	-1

Screens: PubChem, several laboratories
